Legend:
Type in all cases: functional, organism-based
[1] = test system: Rattus norvegicus; test: Serum concentration of estradiol 18 days after intravenous administration in Orchidectomized rats
How it was run: (§1)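 Male rats were orchidectomized and 2 weeks later given a single iv dose (2.1 or 3.0 mg/kg, dimethyl sulfoxide vehicle). After decapitation at 12, 18 or 24 days, serum estradiol was measured by a published radioimmunoassay in modified form, in duplicate. Assay sensitivity limit was 20 pg/mL. Values are mean ± SEM, with the number of samples below the limit given per group.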

[2] = test system: Rattus norvegicus; test: Serum concentration of LH 12 days after intravenous administration in Orchidectomized rats
How it was run: (§2)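 Male rats given a single iv dose (2.1 or 3.0 mg/kg, dimethyl sulfoxide vehicle at 0.5 mL/kg) 2 weeks after orchidectomy. At 12, 18 or 24 days they were killed by decapitation and serum LH was measured by radioimmunoassay, expressed against reference preparation LH-RP-2. Samples assayed in duplicate; mean ± SEM, 6–7 animals per group.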

[3] = test system: Rattus norvegicus; test: Serum concentration of LH 18 days after intravenous administration in Orchidectomized rats; how it was run: as §2
[4] = test system: Rattus norvegicus; test: Serum concentration of estradiol 24 days after intravenous administration in Orchidectomized rats; how it was run: as §1
[5] = test system: Rattus norvegicus; test: Serum concentration of estradiol 12 days after intravenous administration in Orchidectomized rats; how it was run: as §1
[6] = test system: Rattus norvegicus; test: Serum concentration of LH 24 days after intravenous administration in Orchidectomized rats; how it was run: as §2

| SMILES | Concentration [1] [ng/mL] | Concentration [2] [ng/mL] | Concentration [3] [ng/mL] | Concentration [4] [ng/mL] | Concentration [5] [ng/mL] | Concentration [6] [ng/mL] |
| --- | --- | --- | --- | --- | --- | --- |
| C[C@]12CC[C@@H]3c4ccc(O)cc4CC[C@H]3[C@@H]1CC[C@@H]2O | < 0.02 | 12.9 | 12.1 | 0.0312 | 0.0293 | 11.6 |
| CN1C=CCC(C(=O)O[C@H]2CC[C@H]3[C@@H]4CCc5cc(O)ccc5[C@H]4CC[C@]23C)=C1 | < 0.02 | 0.8 | 1.7 | 0.0241 | 0.0259 | 2.9 |
| C[S+](C)[O-] | < 0.02 | 6.8 | 12.4 | 0.0244 | 0.0275 | 8.6 |
